Measured values as given in ChEMBL document CHEMBL1123146, “Design, synthesis, and evaluation of omega-iodovinyl- and omega-iodoalkyl-substituted methyl-branched long-chain fatty acids” (J Med Chem, 1985).

Legend:
[1] = system: Rattus norvegicus; assay: Concentration was measured in liver tissue of unfasted Fischer 344 rats administered intravenously after 5 minute (radiolabeled with [123I]-; type: ADME, organism-based; details: in vivo, iv, 5 min
[2] = system: Rattus norvegicus; assay: Concentration was measured in liver tissue of unfasted Fischer 344 rats administered intravenously after 5 minute (radiolabeled with [125I]-; type: ADME, organism-based; details: in vivo, iv, 5 min
Method in brief: (§1)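 Female Fischer 344 rats, 10-12 weeks old, 170-200 g, with food and water ad libitum. The 125I-fatty acid was taken up in ethanol, added dropwise to stirred 6% BSA at ~40 °C (final ethanol 10%), filtered, and given as 0.5 mL via lateral tail vein under ether anesthesia. Rats were killed by cervical fracture; blood was taken by cardiac puncture. Organs were rinsed, blotted, weighed and gamma-counted against injectate standards to give %ID/g. Five rats per time point.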

[3] = system: Rattus norvegicus; assay: Concentration was measured in lungs tissue of unfasted Fischer 344 rats administered intravenously after 4 hr (radiolabeled with [123I]-; type: ADME, organism-based, Lung; details: in vivo, iv
[4] = system: Rattus norvegicus; assay: Concentration was measured in heart tissue of unfasted Fischer 344 rats administered intravenously after 60 minute (radiolabeled with [123I]-; type: ADME, organism-based; details: in vivo, iv, 1 h
[5] = system: Rattus norvegicus; assay: Concentration was measured in kidney tissue of unfasted Fischer 344 rats administered intravenously after 5 minute (radiolabeled with [125I]-; type: ADME, organism-based; details: in vivo, iv, 5 min; method in brief: as §1
[6] = system: Rattus norvegicus; assay: Concentration was measured in kidney tissue of unfasted Fischer 344 rats administered intravenously after 60 minute (radiolabeled with [123I]-; type: ADME, organism-based; details: in vivo, iv, 1 h
[7] = system: Rattus norvegicus; assay: Concentration was measured in blood tissue of unfasted Fischer 344 rats administered intravenously after 30 minute (radiolabeled with [123I]-; type: ADME, organism-based; details: in vivo, iv, 0.5 h
[8] = system: Rattus norvegicus; assay: Concentration was measured in blood tissue of unfasted Fischer 344 rats administered intravenously after 4 hr (radiolabeled with [123I]-; type: ADME, organism-based; details: in vivo, iv
[9] = system: Rattus norvegicus; assay: Concentration was measured in blood tissue of unfasted Fischer 344 rats administered intravenously after 5 minute (radiolabeled with [123I]-; type: ADME, organism-based; details: in vivo, iv, 5 min
[10] = system: Rattus norvegicus; assay: Concentration was measured in blood tissue of unfasted Fischer 344 rats administered intravenously after 5 minute (radiolabeled with [125I]-; type: ADME, organism-based; details: in vivo, iv, 5 min; method in brief: as §1
[11] = system: Rattus norvegicus; assay: Concentration was measured in thyroid tissue of unfasted Fischer 344 rats administered intravenously after 5 minute (radiolabeled with [125I]-; type: ADME, organism-based, Thyroid gland; details: in vivo, iv, 5 min
Method in brief: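 Female Fischer 344 rats, 10–12 weeks old (170–200 g), with food and water ad libitum, five per time point. The radioiodinated fatty acid was dissolved in ethanol, added to 6% BSA at ~40 °C (final 10% ethanol), filtered, and injected into a lateral tail vein (0.5 mL) under ether anesthesia. Blood was taken by cardiac puncture; organs were rinsed, blotted, weighed and gamma-counted against injectate standards. Output is % injected dose/g.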

[12] = system: Rattus norvegicus; assay: Concentration was measured in tissue of unfasted Fischer 344 rats administered intravenously after 60 minute (radiolabeled with [123I]-; type: ADME, organism-based; details: in vivo, iv, 1 h
[13] = system: Rattus norvegicus; assay: Concentration was measured in blood tissue of unfasted Fischer 344 rats administered intravenously after 30 minute (radiolabeled with [125I]-; type: ADME, organism-based; details: in vivo, iv, 0.5 h, in the assay text read “fasted” for “unfasted”
[14] = system: Rattus norvegicus; assay: Concentration was measured in thyroid tissue of fasted Fischer 344 rats administered intravenously after 4 hr (radiolabeled with [123I]-; details: in vivo, iv
[15] = system: Rattus norvegicus; assay: Concentration was measured in mean heart/blood tissue of fasted Fischer 344 rats administered intravenously after 60 minute (radiolabeled with [123I]-; details: in vivo, iv, 1 h
[16] = system: Rattus norvegicus; assay: Concentration was measured in mean heart/blood tissue of fasted Fischer 344 rats administered intravenously after 30 minute (radiolabeled with [125I]-; details: in vivo, iv, 0.5 h

Distribution [1]: 4.87%
Distribution [2]: 6.48%
Distribution [3]: 1.23%
Distribution [4]: 0.78%
Distribution [5]: 1.06%
Distribution [6]: 0.96%
Distribution [7]: 0.74%
Distribution [8]: 0.61%
Distribution [9]: 0.74%
Distribution [10]: 0.91%
Distribution [11]: 16.7%
Distribution [12]: 2.62%
Distribution [13]: 0.77%
Distribution [14]: 392%
Distribution [15]: 1.2%
Distribution [16]: 4.3%
Compound: CC(CCCCCCCCCCCCCC/C=C/I)CC(=O)O.O=C(O)CCCCCCCCCCCCCCCC/C=C/I (stereo unspecified)
